# Measured values: ChEMBL document CHEMBL4014347, “Targeting Mycolic Acid Transport by Indole-2-carboxamides for the Treatment of Mycobacterium abscessus Infections” (J Med Chem, 2017)
# Activity calls are given as the source filed them. The calls are words filed in the database; no cut-off is given here.
# What was measured:
# [1] = tested on: Mycobacteroides abscessus; experiment: Antibacterial activity against Mycobacterium abscessus CIP104536 after 3 to 5 days by two fold serial dilution method; assay type: functional
# Summary of the method: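 Broth microdilution per CLSI in cation-adjusted Mueller–Hinton broth; exponential-phase inoculum 5 × 10^6 CFU/mL; two-fold serial dilutions from highest concentration, solvent wells as control; 30 °C for 3−5 days; MIC read visually and confirmed by absorbance at 560 nm; triplicate on three independent occasions.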
# [2] = Selectivity index, ratio of IC50 for African green monkey Vero cells to MIC=<90 for Mycobacterium tuberculosis; assay type: toxicity; conditions: read-out: Selectivity Index
# [3] = tested on: Mycobacteroides abscessus; experiment: Antibacterial activity against CF patient derived Mycobacterium abscessus subsp. abscessus rough variant after 3 to 5 days by two fold serial dilution method; assay type: functional
# Summary of the method: (§1)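 Broth microdilution in cation-adjusted Mueller−Hinton broth per CLSI; inoculum 5 × 10^6 CFU/mL of exponential-phase bacteria; two-fold serial dilutions, solvent-only wells as control; 30 °C for 3−5 days; MIC read visually and confirmed by absorbance at 560 nm; triplicate on three independent occasions.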
# [4] = tested on: Mycobacteroides abscessus; experiment: Antibacterial activity against non CF patient derived Mycobacterium abscessus subsp. abscessus isolate CIP104536 rough variant after 3 to 5 days by two fold serial dilution method; assay type: functional; summary of the method: as §1
# [5] = tested on: Mycobacteroides abscessus; experiment: Antibacterial activity against CF patient derived Mycobacterium abscessus subsp. abscessus isolate 1298 smooth variant after 3 to 5 days by two fold serial dilution method; assay type: functional; summary of the method: as §1
# [6] = tested on: Mycobacteroides abscessus; experiment: Antibacterial activity against CF patient derived Mycobacterium abscessus subsp. abscessus isolate 2069 smooth variant after 3 to 5 days by two fold serial dilution method; assay type: functional; summary of the method: as §1
# [7] = tested on: Mycobacteroides abscessus; experiment: Antibacterial activity against CF patient derived Mycobacterium abscessus subsp. massiliense isolate 185 smooth variant after 3 to 5 days by two fold serial dilution method; assay type: functional; summary of the method: as §1
# [8] = tested on: Mycobacteroides abscessus; experiment: Antibacterial activity against CF patient derived Mycobacterium abscessus subsp. massiliense isolate 100 smooth variant after 3 to 5 days by two fold serial dilution method; assay type: functional; summary of the method: as §1
# [9] = tested on: Mycobacteroides abscessus; experiment: Antibacterial activity against CF patient derived Mycobacterium abscessus subsp. massiliense isolate 107 smooth variant after 3 to 5 days by two fold serial dilution method; assay type: functional; summary of the method: as §1
# [10] = tested on: Mycobacteroides abscessus; experiment: Antibacterial activity against CF patient derived Mycobacterium abscessus subsp. massiliense isolate 122 smooth variant after 3 to 5 days by two fold serial dilution method; assay type: functional; summary of the method: as §1
# [11] = tested on: Mycobacteroides abscessus; experiment: Antibacterial activity against CF patient derived Mycobacterium abscessus subsp. massiliense isolate 120 smooth variant after 3 to 5 days by two fold serial dilution method; assay type: functional; summary of the method: as §1
# [12] = Antibacterial activity against CF patient derived Mycobacterium abscessus subsp. bolletii isolate 108 rough variant after 3 to 5 days by two fold serial dilution method; assay type: functional; conditions: Mycobacteroides abscessus; summary of the method: as §1
# [13] = Antibacterial activity against CF patient derived Mycobacterium abscessus subsp. bolletii isolate 97 smooth variant after 3 to 5 days by two fold serial dilution method; assay type: functional; conditions: Mycobacteroides abscessus; summary of the method: as §1
# [14] = Antibacterial activity against Mycobacterium abscessus subsp. bolletii isolate CIP108541 smooth variant after 3 to 5 days by two fold serial dilution method; assay type: functional; conditions: Mycobacteroides abscessus; summary of the method: as §1
# [15] = tested on: Mycobacteroides abscessus; experiment: Antibacterial activity against Mycobacterium abscessus CIP104536 smooth variant assessed as reduction in viable colony forming unit at […] after 4 days by time-kill assay; assay type: functional
# [16] = tested on: Mycobacteroides abscessus; experiment: Antibacterial activity against Mycobacterium abscessus CIP104536 smooth variant harboring pMV261 MAB_4508 wild type at 0.5 to 1 ug/ml after 3 days; assay type: functional
# Summary of the method: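 M. abscessus overexpressing wild-type or A309P MAB_4508 from pMV261 plated on 7H10 agar with 10% OADC containing drug; plates incubated at 30 °C for 3 days before growth inspection.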
# [17] = tested on: Mycobacteroides abscessus; experiment: Effect on de novo mycolic acid biosynthesis in Mycobacterium abscessus CIP104536 smooth variant at 6.2 ug/ml preincubated for 1 hr followed by [14C]acetic acid addition measured after 2 hrs by TLC based autoradiography analysis; assay type: functional
# Summary of the method: (§2)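 Exponential cultures in 7H9 with OADC exposed to increasing drug concentrations for 1 h at 37 °C with agitation, then labelled with 1 μCi/mL [14C]acetate (56 mCi/mmol) for 2 h; apolar lipids (TMM, TDM) run on TLC in chloroform/methanol/water 40:8:1; MAME and arabinogalactan-bound mycolates in petroleum ether/acetone 95:5; autoradiography.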
# [18] = tested on: Mycobacteroides abscessus; experiment: Inhibition of MmpL3 in Mycobacterium abscessus CIP104536 smooth variant assessed as reduction in trehalose dimycolate synthesis up to 6.2 ug/ml preincubated for 1 hr followed by [14C]acetic acid addition measured after 2 hrs by TLC based autoradiography analysis; summary of the method: as §2
# [19] = tested on: Mycobacteroides abscessus; experiment: Inhibition of MmpL3 in Mycobacterium abscessus CIP104536 smooth variant assessed as increase in accumulation of trehalose monomycolate up to 6.2 ug/ml preincubated for 1 hr followed by [14C]acetic acid addition measured after 2 hrs by TLC based autoradiography analysis; summary of the method: as §2
# [20] = tested on: Mycobacteroides abscessus; experiment: Inhibition of MmpL3 in Mycobacterium abscessus CIP104536 smooth variant assessed as reduction in arabinogalactan mycolation preincubated for 1 hr followed by [14C]acetic acid addition measured after 2 hrs by TLC based autoradiography analysis; summary of the method: as §2
# Cytochrome P450 3A4 = Cytochrome P450 3A4 (Homo sapiens, UniProt P08684); experiment: Inhibition of CYP3A4 in human liver microsomes preincubated for 5 mins followed by NADPH addition measured after 5 mins by LC-MS/MS analysis; assay type: ADME
# Cytochrome P450 3A4, sequence (P08684 whole entry): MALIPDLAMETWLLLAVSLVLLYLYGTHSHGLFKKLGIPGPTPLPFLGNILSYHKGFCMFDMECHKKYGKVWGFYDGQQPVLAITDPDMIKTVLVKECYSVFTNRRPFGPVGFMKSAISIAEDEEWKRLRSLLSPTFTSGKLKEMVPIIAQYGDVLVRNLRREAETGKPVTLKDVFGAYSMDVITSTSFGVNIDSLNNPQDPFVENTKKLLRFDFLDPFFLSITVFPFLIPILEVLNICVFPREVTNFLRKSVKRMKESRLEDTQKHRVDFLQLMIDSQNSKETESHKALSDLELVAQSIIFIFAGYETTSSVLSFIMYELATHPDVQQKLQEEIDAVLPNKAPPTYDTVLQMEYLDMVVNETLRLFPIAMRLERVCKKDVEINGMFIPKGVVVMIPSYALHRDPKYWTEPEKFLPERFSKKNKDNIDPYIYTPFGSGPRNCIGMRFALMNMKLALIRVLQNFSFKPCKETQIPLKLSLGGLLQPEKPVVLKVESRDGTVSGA
# [21] = Permeability of the compound at 25 uM at pH 5 after 4 hrs by LC-MS based PAMPA; assay type: physicochemical; conditions: read-out: permeability
# Summary of the method: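 PAMPA: 25 μM compound in aqueous buffer at pH 7.4 or 5.0 (pH adjusted with NaOH) in donor plate, triplicate; acceptor membrane coated with GIT-0 lipid, acceptor sink buffer; 4 h at 25 ± 2 °C; donor and acceptor solutions analysed by LC-MS (UPLC).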
# [22] = tested on: Mycobacterium tuberculosis; experiment: Inhibition of C-terminal His-tagged Mycobacterium tuberculosis Ag85C expressed in Escherichia coli C41 (DE3) at 2.5 to 50 uM after 1 hr by resorufin butyrate-based fluorescence assay
# Summary of the method: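 Purified Ag85C mycolyltransferase activity measured with the fluorescent probe resorufin butyrate; compounds tested at 2.5 to 50 μM.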
# Cytochrome P450 2C19 = Cytochrome P450 2C19 (Homo sapiens, UniProt P33261); experiment: Inhibition of CYP2C19 in human liver microsomes preincubated for 5 mins followed by NADPH addition measured after 40 mins by LC-MS/MS analysis; assay type: ADME
# Cytochrome P450 2C19, sequence (P33261 whole entry): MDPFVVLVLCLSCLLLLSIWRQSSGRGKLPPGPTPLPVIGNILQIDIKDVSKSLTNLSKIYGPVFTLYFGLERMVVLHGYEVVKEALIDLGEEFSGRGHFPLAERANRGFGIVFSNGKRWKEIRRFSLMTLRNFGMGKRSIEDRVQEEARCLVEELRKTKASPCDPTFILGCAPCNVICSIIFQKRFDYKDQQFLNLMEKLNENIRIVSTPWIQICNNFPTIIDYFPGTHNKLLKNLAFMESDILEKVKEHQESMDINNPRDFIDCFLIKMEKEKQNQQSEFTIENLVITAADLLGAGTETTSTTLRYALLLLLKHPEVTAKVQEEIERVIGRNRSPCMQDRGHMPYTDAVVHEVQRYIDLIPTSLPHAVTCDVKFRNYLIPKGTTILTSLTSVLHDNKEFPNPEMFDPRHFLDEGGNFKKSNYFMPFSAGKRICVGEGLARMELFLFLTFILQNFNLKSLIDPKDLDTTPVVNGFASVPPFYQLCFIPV
# CYP2C9 = CYP2C9 (Homo sapiens, UniProt P11712); experiment: Inhibition of CYP2C9 in human liver microsomes preincubated for 5 mins followed by NADPH addition at 10 uM measured after 10 mins by LC-MS/MS analysis relative to control; assay type: ADME
# CYP2C9, sequence (P11712 whole entry): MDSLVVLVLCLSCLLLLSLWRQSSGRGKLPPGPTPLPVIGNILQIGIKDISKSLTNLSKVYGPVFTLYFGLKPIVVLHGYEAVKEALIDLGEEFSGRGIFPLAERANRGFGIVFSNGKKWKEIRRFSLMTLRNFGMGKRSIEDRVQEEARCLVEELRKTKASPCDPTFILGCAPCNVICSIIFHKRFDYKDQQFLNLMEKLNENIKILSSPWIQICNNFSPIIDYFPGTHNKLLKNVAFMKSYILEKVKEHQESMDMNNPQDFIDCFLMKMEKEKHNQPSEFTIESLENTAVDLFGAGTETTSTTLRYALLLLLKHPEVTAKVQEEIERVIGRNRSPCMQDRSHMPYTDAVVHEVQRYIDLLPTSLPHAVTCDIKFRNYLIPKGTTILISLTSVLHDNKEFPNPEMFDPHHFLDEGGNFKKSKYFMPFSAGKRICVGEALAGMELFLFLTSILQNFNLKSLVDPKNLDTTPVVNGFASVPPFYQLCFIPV
# CYP2D6 = CYP2D6 (Homo sapiens, UniProt P10635); experiment: Inhibition of CYP2D6 in human liver microsomes preincubated for 5 mins followed by NADPH addition at 10 uM measured after 10 mins by LC-MS/MS analysis relative to control; assay type: ADME
# CYP2D6, sequence (P10635 whole entry): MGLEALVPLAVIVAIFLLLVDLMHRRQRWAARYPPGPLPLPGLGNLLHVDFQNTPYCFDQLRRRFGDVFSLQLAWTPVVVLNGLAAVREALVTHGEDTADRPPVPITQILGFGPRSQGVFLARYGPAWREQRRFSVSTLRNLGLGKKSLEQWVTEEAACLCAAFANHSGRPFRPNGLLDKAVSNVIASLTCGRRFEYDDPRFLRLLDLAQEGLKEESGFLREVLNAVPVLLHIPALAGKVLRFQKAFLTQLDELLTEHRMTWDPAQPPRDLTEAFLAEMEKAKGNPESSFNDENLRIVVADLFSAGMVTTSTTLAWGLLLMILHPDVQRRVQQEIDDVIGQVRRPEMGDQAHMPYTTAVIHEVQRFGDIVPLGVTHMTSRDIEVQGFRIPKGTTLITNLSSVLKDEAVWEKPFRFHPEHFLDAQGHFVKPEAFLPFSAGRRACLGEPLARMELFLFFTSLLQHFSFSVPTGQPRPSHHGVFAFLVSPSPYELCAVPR
# Salmonella typhimurium = experiment: Mutagenicity in Salmonella typhimurium TA100 in presence of rat liver S9 fraction assessed as increase in revertant colonies at 0.24 to 500 ug/well after 72 hrs by Ames test relative to control; assay type: toxicity; conditions: salmonella enterica subsp. enterica serovar typhimurium, s9, 72 h
# Summary of the method: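 Reverse mutation at histidine locus in S. typhimurium TA98 (frameshift) and TA100 (base-pair substitution), with and without S9; 0.24−500 μg/well; 37 ± 2 °C for 72 h, triplicates; DMSO vehicle; sodium azide, 2-nitrofluorene, 2-aminoanthracene positive controls; positive if revertants rise ≥2-fold over negative control dose-dependently.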
smiles,measurement,setting,value
O=C(NC1CCCCCC1)c1cc2c(Cl)cc(Cl)cc2[nH]1,MIC,[1],0.125 µg/mL
same,selectivity ratio,[2],2050 to 4100
same,MIC,[3],0.125 µg/mL
same,MIC,[4],0.125 µg/mL
same,MIC,[5],0.125 µg/mL
same,MIC,[6],0.125 µg/mL
same,MIC,[7],0.125 µg/mL
same,MIC,[8],0.125 µg/mL
same,MIC,[9],0.25 µg/mL
same,MIC,[10],0.125 µg/mL
same,MIC,[11],0.125 µg/mL
same,MIC,[12],0.25 µg/mL
same,MIC,[13],0.125 µg/mL
same,MIC,[14],0.125 µg/mL
same,Activity,[15],Active
same,Activity,[16],Active
same,Activity,[17],inactive
same,inhibition,[18],Active
same,inhibition,[19],Active
same,inhibition,[20],Dose-dependent effect
same,IC50,Cytochrome P450 3A4,≤ 20 µM
same,"Papp at 4 h, 25 µM",[21],0.3 ×10⁻⁶ cm/s
same,inhibition,[22],inactive
same,IC50,Cytochrome P450 2C19,≤ 20 µM
same,"inhibition at 10 min, 10 µM",CYP2C9,6%
same,"inhibition at 10 min, 10 µM",CYP2D6,10%
same,fold change (FC),Salmonella typhimurium,< 2
